# Assay outcomes deposited in PubChem by several laboratories.
# Only some compounds are listed: those with a hit (about 1.2% of all), similar ones and a draw of the others.
# Dynein transport: blocks dynein driven cargo transport along microtubules. z-score, hits read low. 3617.4 mouse cells, GR-EGFP nuclear translocation imaging; test concentration mostly 20 µM; stimulated with dexamethasone, 1 µM; active compounds read low. 220,000 compounds, 0.47% hits;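 active = plate z-score of nuclear minus cytoplasmic receptor signal below a set negative limit, without overly bright fluorescence or cell loss, cut at about -3.5 in these data, passing the limit was not always enough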;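 also: z-score of nuclear minus cytoplasmic ring GR-EGFP intensity difference per well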
#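 Medium: Induction medium lacking tetracycline, stripped serum | Probe or stimulus: 1.0 µM final dexamethasone stimulus | Schedule: 48 h induction, then 1 h compound, then 30 min agonist, 37 °C | Signal: Automated 10x imaging of fixed Hoechst-stained cells | Evaluation: Per-cell GR-EGFP intensity, nucleus versus surrounding cytoplasmic ring, well-averaged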
# HKDC1 inh: blocks human hexokinase HKDC1 activity; Q2TB90; recombinant HKDC1, G6PDH/diaphorase resazurin coupled fluorescence; inhibition, % at 20 µM; 340,000 compounds, 0.16% hits;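 active = inhibition above about 35% when tested at 20 µM, limit read from the data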;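 also: plate controls were DMSO wells with enzyme for no effect and DMSO wells lacking enzyme for full effect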
#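 System: Recombinant HKDC1 hexokinase | Amount: HKDC1 at 5 µg/mL | Reagent: Glucose with 1 mM ATP | Doses: Single 20 µM dose | Incubation: Reaction time 90 min, room temperature, protected from light | Signal: Coupled resazurin fluorescence, excitation 525 nm, emission 613 nm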
# HSV replic up: HSV replication enhancement; HSV replication augmentation in cells, fold increase; maximum fold increase; 220,000 compounds, 0.005% hits; AID 1956; in the data active = maximum fold increase above about 1.5; tested in PC3 cells
# Autophagy mod: alters autophagy in cells; MEF GFP-LC3 puncta imaging; test concentration mostly 10 µM; calls only at 10 µM (by protocol); 190,000 compounds, 0.98% hits;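 active = percentage of spot-positive cells more than 3 SD above its plate mean, without a fluorescence outlier flag or 80% toxicity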;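 also: spot-positive cell cutoff set from DMSO-treated cells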
# PERK inhibitor: inhibitors of human PERK kinase. Q9NZJ5. CHO PERK-DD fusion, SEAP luminescence translation reporter. inhibition, % at 5.6 µM. 220,000 compounds, 0.17% hits. AID 1416;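 active = inhibition above the mean inhibition of all tested compounds plus 3 SD, set separately per screening campaign, cut at about 2.9% in these data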;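 also: PERK kinase domain activated by AP20187 dimerizer at 100 nM; 0% = DMSO with dimerizer and 100% = rapamycin at 8.4 µM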
# Target sequence (Q9NZJ5 whole entry, looked up, the tested form may be a part): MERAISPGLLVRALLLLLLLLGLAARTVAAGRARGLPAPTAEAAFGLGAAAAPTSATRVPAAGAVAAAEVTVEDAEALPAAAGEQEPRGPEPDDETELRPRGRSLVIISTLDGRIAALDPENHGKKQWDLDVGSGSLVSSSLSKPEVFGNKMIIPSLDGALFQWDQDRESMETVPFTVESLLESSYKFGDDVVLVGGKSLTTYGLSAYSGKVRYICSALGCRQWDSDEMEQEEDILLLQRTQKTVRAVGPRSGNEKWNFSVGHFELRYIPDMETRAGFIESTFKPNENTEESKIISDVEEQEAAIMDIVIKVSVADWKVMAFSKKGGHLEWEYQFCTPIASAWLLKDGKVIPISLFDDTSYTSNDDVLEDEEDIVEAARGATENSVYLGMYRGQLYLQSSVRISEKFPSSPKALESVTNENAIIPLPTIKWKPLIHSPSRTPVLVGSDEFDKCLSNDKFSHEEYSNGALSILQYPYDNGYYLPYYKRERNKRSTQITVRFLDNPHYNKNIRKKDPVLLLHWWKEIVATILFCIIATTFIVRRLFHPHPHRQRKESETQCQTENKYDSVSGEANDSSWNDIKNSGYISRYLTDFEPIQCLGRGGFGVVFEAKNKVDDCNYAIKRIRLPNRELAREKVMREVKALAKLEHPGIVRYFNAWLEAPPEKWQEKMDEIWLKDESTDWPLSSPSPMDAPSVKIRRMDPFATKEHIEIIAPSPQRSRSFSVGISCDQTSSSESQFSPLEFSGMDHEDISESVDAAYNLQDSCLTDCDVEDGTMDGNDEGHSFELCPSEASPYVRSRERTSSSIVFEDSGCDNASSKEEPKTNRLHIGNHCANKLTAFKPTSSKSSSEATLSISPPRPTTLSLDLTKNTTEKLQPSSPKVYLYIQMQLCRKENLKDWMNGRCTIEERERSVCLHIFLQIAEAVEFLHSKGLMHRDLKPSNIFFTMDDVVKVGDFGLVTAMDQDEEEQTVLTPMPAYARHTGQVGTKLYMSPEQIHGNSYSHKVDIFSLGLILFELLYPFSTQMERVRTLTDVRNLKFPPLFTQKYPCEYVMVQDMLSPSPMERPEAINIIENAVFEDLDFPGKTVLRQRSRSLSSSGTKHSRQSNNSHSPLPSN
# TbHK1 inh: blocks Trypanosoma brucei hexokinase 1 activity. recombinant TbHK1, G6PDH-coupled NADH A340. inhibition, % at 10 µM. 220,000 compounds, 0.11% hits. AID 1430;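 active = inhibition of 50% or more in the single-dose primary screen; inactive = inhibition below 50%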
# HKDC1 act conf: HKDC1 (human) activation, single-dose confirmed; shares compounds with HKDC1 inh; recombinant HKDC1, G6PDH/diaphorase resazurin fluorescence; active compounds read low; inhibition, % at 20 µM; 740 compounds, 14% hits;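 active = inhibition at or below a set negative limit, negative inhibition meaning the enzyme was activated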
# * = called active by the depositor; i = inactive; x = not tested or not shown.
SMILES,Dynein transport,HKDC1 inh,HSV replic up,Autophagy mod,PERK inhibitor,TbHK1 inh,HKDC1 act conf
CC12CCC(=O)N1C(C(=O)Nc1nc(-c3ccccc3Cl)cs1)CS2 (configuration not stated),x,6,x,x,x,x,x
CN1C(=O)C(CC#N)(C2(CC#N)C(=O)N(C)c3ccccc32)c2ccccc21 (configuration not stated),x,-6,x,x,x,x,x
Cc1ccc(/C(C#N)=C\c2ccc(N3CCOCC3)o2)cc1,-3,-4,i,i,1,-6,x
CC(C)(C)OC(=O)N[C@@H](Cc1ccccc1)c1nnc(SCC(=O)O)o1,-0.035,-1,i,i,1,-2,x
C=CC(=O)N1C/C(=C/c2ccccc2)C(=O)/C(=C\c2ccccc2)C1,x,38*,x,x,x,x,2
COC1=CC(=O)c2c(ccc3ncnc(N)c23)C1=O,x,87*,x,x,x,x,88
CC1(OC(=O)CCc2ccccc2)C(=O)C=C2C=C(c3ccc(C#N)cc3)N(Cc3ccccc3)C=C2C1=O (configuration not stated),-0.023,36*,i,x,x,-20,-9
COc1ccc(C2=CC3=C(Br)C(=O)C(C)(O)C(=O)C3=CO2)cc1 (configuration not stated),-0.83,34,i,x,x,-7,-5
CC(=O)Nc1ccc(S(=O)(=O)NCCC(=O)OC(C)C(=O)c2ccc(C)cc2)cc1 (configuration not stated),x,35*,x,x,x,x,-16
CC(=O)NC1C(=O)N(CCN2CCOCC2)c2ccc(Br)cc21 (configuration not stated),x,81*,x,x,x,x,61
COC1=C(Br)C(=O)c2ncccc2C1=O,x,56*,x,x,x,x,65
Cc1cc(NC(=O)COC(=O)CCS(=O)(=O)c2ccc(Cl)cc2)no1,x,-2,x,x,x,x,x
OCCN1CCN(CC(O)COc2ccc(Cl)cc2)CC1 (configuration not stated),-1.7,-2,i,i,1,-12,x
COc1ccc(NC(=O)C2CC(=O)N(Cc3ccco3)C2)cc1Cl (configuration not stated),x,-1,x,x,x,x,x
COc1ccc(NC(=O)Cc2c[nH]c3ccccc23)cc1S(=O)(=O)N1CCCCC1,-0.23,49*,i,i,0,4,-35*
CSC1=NC(=O)/C(=C\c2cccc3ccccc23)S1,-1.1,33,i,i,1,3,-11
CC(C)c1ccc(S(=O)(=O)/N=C2/C=C(Sc3ncn[nH]3)C(=O)c3ccccc32)cc1,-5.3*,64*,i,i,0,4,61
O=C1C=C(N2CCOCC2)c2ccccc2C1=O,x,77*,x,x,x,x,79
CC1=NOC(=O)/C1=C\c1ccc(-c2ccc(Br)cc2C(=O)O)o1,0.26,-7,i,i,0,4,x
COC(=O)CCC(=O)OC1(C)C(=O)C2=CN(CC3CC3)C(c3ccc(OC)cc3)=CC2=C(Br)C1=O (configuration not stated),-0.72,37*,i,x,x,-32,-8
COc1ccccc1NC(=O)CSc1nnc(C)s1,x,-2,x,x,x,x,x
O=C(Oc1ccc(C(=S)N2CCOCC2)cc1)c1ccc(Br)cc1,0.15,10,i,i,0,-10,x
Cc1occc1C(=O)N/N=C/C1=C(N2CCOCC2)C(=C/c2ccc(Cl)cc2Cl)/CC1,x,-1,x,x,x,x,x
Cc1nc2c3cc(F)ccc3n(Cc3ccccc3F)c2s1,0.24,-3,i,i,-1,0,x
COc1cc(NC(=O)c2cccnc2)ccc1-c1cc2ccccc2oc1=O,-0.73,x,i,i,1,-8,x
SMILES,Dynein transport,HKDC1 inh,HSV replic up,Autophagy mod,PERK inhibitor,TbHK1 inh,HKDC1 act conf
CC(C)(C)c1ccc2c(c1)C(=O)c1ccccc1C2=O,-1,-3,i,i,1,-2,x
Cc1cccc(/C=C/c2nc3ccccc3c(=O)n2Cc2ccccc2)c1,0.22,-1,i,i,0,-6,x
CC(NS(=O)(=O)c1cccc(C(=O)NCc2ccncc2)c1)c1ccccc1 (configuration not stated),x,-5,x,x,x,x,x
O=C(CSc1nnc(CCCN2C(=O)c3cccc4cccc(c34)C2=O)n1-c1ccccc1)N1CCCCC1,-0.58,37*,i,i,0,-10,48
Cc1ccc(-c2nc(NC(=O)CSc3cc(C)c4ccccc4n3)ns2)cc1,0.46,57*,i,i,1,4,-2
CCN=C1NN=C(c2ccc(C)cc2)CS1,-1.4,-64,i,i,0,-9,-52*
CCNS(=O)(=O)c1ccc(CCC(=O)NCc2cccnc2)cc1,x,-4,x,x,x,x,x
COc1ccc2[nH]c3c(c2c1)CCN1C(=O)C(CC(=O)NCCN2CCOCC2)C[C@H](C(=O)N2CCOCC2)[C@@]31C (some centres not stated),x,-5,x,x,x,x,x
COc1cccc(OCCCn2cc(/C=C3/C(=N)N4C=C(C)SC4=NC3=O)c3ccccc32)c1,0.8,7,i,i,0,14,x
Cn1c(-c2ccc([N+](=O)[O-])cc2)nc2ccccc21,0.78,4,i,i,1,-22,x
COc1ccc(OC)c(S(=O)(=O)n2ccnc2C(C)C)c1,x,-4,x,x,x,x,x
CCN(CCCNC(=O)CCCOc1cc(=O)n(C)c2ccccc12)Cc1ccccc1,-1,-9,i,i,0,11,x
Cc1cc(C(=O)N=Nc2c(O)n(C(C)C)c3ccccc23)n[nH]1,-0.24,40*,i,i,-1,-32,34
CCCCOc1ccc(NC2=NC3(CCCCC3)N=C(N)N2)cc1,-1,-3,i,i,-1,1,x
O=C(Nn1c(COc2ccccc2)nc2ccccc2c1=O)C(Cl)(Cl)Cl,x,-1,x,x,x,x,x
CCN1C(=O)C(NC(C)=O)c2cc(OC)ccc21 (configuration not stated),-0.6,-9,i,i,1,15,x
CCCCC(=O)Nc1ccc(N2CCN(C(=O)CC)CC2)cc1,0.14,-7,i,i,0,-4,x
O=C(C=Cc1ccccc1)c1c[nH]c2ccccc2c1=O,x,15,x,x,x,x,x
Cc1cccc(N(C(=O)CNC(=O)c2ccco2)C(C(=O)NC2CCCCC2)c2cccnc2)c1 (configuration not stated),x,-3,x,x,x,x,x
Cc1ccc(/C=C/c2nc3sc(C(=O)O)c(C)c3c(=O)[nH]2)cc1[N+](=O)[O-],x,47*,x,x,x,x,-27
CCCC(NC(=O)Cc1c(C)c2cc3c(C)c(C)oc3c(C)c2oc1=O)C(=O)N[C@@H](Cc1ccccc1)C(=O)O (some centres not stated),x,52*,x,x,x,x,-19
CCCn1c(SCC(=O)Nc2c(C)cccc2CC)nnc1C(C)C,0.62,-8,i,i,-1,5,x
CN(Cc1ccccc1Cl)C(=O)C1CCC(=O)N(C2CCCCCC2)C1 (configuration not stated),x,-1,x,x,x,x,x
COc1cc(/C=N/NC(=S)NCCN2CCOCC2)cc(OC)c1O,-0.53,-9,i,i,1,-46,x
